Source: PubChem (several laboratories)
Most compounds without a hit are left out; they make up all but 9.6% or so of the library.
Lmaj promast: reduces viability of Leishmania major promastigotes; resazurin fluorescence viability; inhibition, % at 10 µM; actives 9% (n = 200,000); AID 1063; in the data active means inhibition above about 50%;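 further: promastigotes grown with compound for 44 hours at 28 °C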
b-catenin transl: alters nuclear translocation of beta-catenin in HeLa cells; immunofluorescence imaging; actives 0.3% (n = 190,000); nuclear translocation activity, % at 5 µM;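 active means nuclear translocation activity above 50% at 5 µM, with a well cell count of 50 or more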;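 further: per-cell ratio of nuclear to cytoplasmic median beta-catenin stain intensity; plate controls were DMSO negative control for no effect and GSK-3 inhibitor IX positive control for full effect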
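Test system: HeLa cells, endogenous beta-catenin; Compound: single 5 µM dose plus 0.02–20 µM confirmation series; Times: compound exposure 24 h at 37°C; Signal: fluorescence imaging of beta-catenin antibody stain plus DAPI; Read-out: % activation, nuclear-to-cytoplasmic median beta-catenin signal ratio per cell.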
MT stabilizer: stabilizes microtubules in HeLa cells; HeLa tubulin immunostaining HCS, 24 h; share of cells brighter than vehicle mean+2SD; % tubulin-high responders, % at 10 µM; actives 0.83% (n = 200,000); AID 2205;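 active means plate Z-score above 3 for both tubulin-high and condensed-nucleus cell shares, with cell loss under 80%, at 10 µM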;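 further: anti alpha tubulin signal scored within the nucleus-defined area of each cell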
APP transl inh: APP translation inhibition | SH-SY5Y APP 5'UTR-luciferase reporter, luminescence | inhibition, % at 2 µM | actives 0.82% (n = 190,000) | AID 1285;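 active means inhibition above a set limit, derived from the sample mean plus 3 SD, cut at about 45% in these data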
Ba/F3 V617F tox: reduce viability of Ba/F3 cells dependent on JAK2V617F. Ba/F3 EpoR-JAK2V617F viability, ATP luminescence. inhibition, % at 5.6 µM. actives 1.1% (n = 220,000);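 active means inhibition above the campaign mean plus 3 SD over all tested compounds, cut at about 24% in these data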;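 further: cytokine-independent growth of Ba/F3 cells driven by EpoR plus mutant JAK2; 0% = DMSO-treated cells and 100% = JAK inhibitor I control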
BaF3 tox: counter-screen for JAK2V617F inhibitors: parental Ba/F3 viability inhibitors | CellTiter-Glo ATP luminescence | inhibition, % at 5.6 µM | actives 1.1% (n = 220,000);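 active means inhibition above a per-campaign cutoff, the mean inhibition of all tested compounds plus 3 SD, cut at about 27% in these data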;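 further: 0% = DMSO wells and 100% = JAK Inhibitor I control wells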
Numbers without * were called inactive; x = not tested or not shown.

SMILES	Lmaj promast	b-catenin transl	MT stabilizer	APP transl inh	Ba/F3 V617F tox	BaF3 tox
O=C(CN1C2CCCC1CC(NC(=O)c1ccccc1)C2)NC1CC1 (stereo not drawn)	0.3	2.0	1.1	-10.8	0.3	5.9
Cc1cccc(Nc2nc(-c3ccccn3)cs2)n1	100.4*	0.3	3.6	-210.5	0.2	4.6
COc1cccc(CC2(CO)CCCN(C/C=C/c3ccccc3OC)C2)c1 (stereo not drawn)	41.1	-0.3	3.3	14.9	6.4	2.5
CCn1nnnc1SCC(=O)N1c2ccccc2CCc2ccccc21	53.3*	1.0	5.6	5.5	-1.5	1.4
O=C(C1CCCN(Cc2ccccc2)C1)N1CCCCC1 (stereo not drawn)	-4.8	x	1.4	x	-4.6	0.3
O=C(NNS(=O)(=O)c1ccc(F)cc1)C1CCN(Cc2cccc(F)c2)CC1	85.8*	-0.3	4.1	5.4	-1.0	2.6
O=C(C1CCCN(S(=O)(=O)c2cccc3nonc23)C1)N1CCN(c2cccc(Cl)c2)CC1 (stereo not drawn)	92.6*	x	1.9	2.0	-3.7	0.5
c1cncc(N=c2scc(-c3cccc4ccccc34)n2CCCn2ccnc2)c1	79.9*	-1.8	2.3	-4.8	0.8	-0.1
CCOC(=O)C1CCN(Cc2cnc(Oc3ccc(OC)cc3)s2)CC1	93.2*	x	1.5	-4.1	-2.9	0.4
CC(C)C(c1nnnn1Cc1ccc(F)cc1)N1CCN(Cc2ccc3c(c2)OCO3)CC1 (stereo not drawn)	67.8*	0.9	3.9	2.6	0.1	3.5
CC(=O)c1c(C)[nH]c(C(=O)CN2C(=O)NC(CCc3ccccc3)C2=O)c1C (stereo not drawn)	x	-2.1	x	x	-5.0	3.2
CN(/N=C/c1ccc(O)cc1O)c1nc(-c2ccccc2)cc(-c2ccccc2)n1	63.9*	1.0	4.6	7.0	-1.4	1.7
CC(=O)Nc1ccc(-c2csc(NC(C)c3ccccc3)n2)cc1 (stereo not drawn)	8.4	0.3	5.6	-27.1	2.3	4.5
CCOC(=O)C1=C(CNCc2ccc(C)cc2)NC(=O)NC1c1ccc(OC)cc1 (stereo not drawn)	27.3	-1.5	8.7	1.3	52.1*	27.5*
O=C(N/N=C/c1cc(Cl)ccc1O)C(=O)Nc1ccccc1OC(F)(F)C(F)F	99.2*	1.4	6.6	60.3*	-0.2	5.3
CC(C)N(c1ccccc1)c1ccc(NC(=O)COC(=O)CCN2C(=O)c3cccc([N+](=O)[O-])c3C2=O)cc1	-10.6	0.0	3.5	5.2	-2.6	8.2
CCOC(=O)c1sc2nc3c(SCCC#N)cc(C(=O)c4cc(F)ccc4O)cn3c(=O)c2c1C	63.3*	-0.7	5.4	17.4	0.6	8.5
Cc1ccc(NC(=O)c2ccco2)c(NC(=O)C2CCCO2)c1 (stereo not drawn)	-2.0	-3.2	1.6	-4.5	0.6	3.5
CC(C)(C)c1cc(C(=O)NNC(=O)c2ccc(C(F)(F)F)cc2)no1	x	-3.9	x	x	-4.7	3.5
Cc1cc(C)c2c(N)c(C(=O)c3ccc(Cl)c(Cl)c3)sc2n1	100.2*	-3.1	2.1	-6.6	0.5	8.4
Cn1c(-c2ccccc2)c(/C=N/NC(=O)c2cccnc2)c2ccccc21	61.7*	-1.4	2.6	-4.3	0.3	6.0
COc1c(C)cc(C(=O)C2CCCN(Cc3cccc4nccnc34)C2)cc1C (stereo not drawn)	99.3*	0.5	3.3	-1.5	5.5	1.6
O=C(C1CC1)N(Cc1ccco1)c1nc(-c2ccccc2)cs1	57.8*	0.3	3.5	6.6	1.7	8.4
S=C(NCC1CCCCC1)Nc1ccc(Oc2ccccc2)cc1	90.4*	x	1.5	-36.6	1.6	6.7
COc1ccc(CCN(Cc2nc3ccccc3c(=O)[nH]2)C(=O)c2ccco2)cc1	-5.1	5.6	0.2	-0.3	-3.3	5.8
SMILES	Lmaj promast	b-catenin transl	MT stabilizer	APP transl inh	Ba/F3 V617F tox	BaF3 tox
Cc1ccc(S(=O)(=O)N2CCN(C3CCC(c4ccccc4)CC3)CC2)cc1 (stereo not drawn)	95.7*	1.0	3.4	7.5	-5.7	-2.7
CC(C)C(=O)Nc1ccc2nn(-c3ccccc3)nc2c1	17.9	-0.3	4.7	-233.8	6.3	8.4
O=C(N/N=C/c1ccccc1)c1ccc(CN2C(=O)c3cccc4cccc2c34)cc1	11.0	-3.8	7.3	13.1	0.2	9.7
O=C(CC12CC3CC(CC(C3)C1)C2)N/N=C/c1ccc([N+](=O)[O-])o1	98.6*	-1.1	2.2	2.2	-6.4	2.2
COc1ccc2cc3cc(C(=O)NCc4cccs4)oc3nc2c1	18.7	7.2	2.3	15.9	-2.2	0.2
O=C(O)c1ccc(N/N=C/C2=C(N3CCOCC3)C(=C\c3ccccc3)/CC2)cc1	x	0.7	x	x	-3.5	-3.1
O=C(CC12CC3CC(CC(C3)C1)C2)N/N=C\c1ccc[nH]1	15.8	0.3	2.1	2.3	-1.5	-3.0
CC(C)CN=c1cc(-c2ccccc2)oc2ccc(Cl)cc12	37.7	-0.2	3.4	-56.8	-4.5	3.3
CCN1CCN(C2=CC3=CC(=C(C#N)C#N)CCC3CC2)CC1 (stereo not drawn)	87.6*	0.2	4.7	-4.9	7.1	5.8
Cc1cccc(N2C(=O)C(CC(=O)Nc3cccc(F)c3)N(CCc3ccncc3)C2=O)c1 (stereo not drawn)	6.9	-1.1	4.7	-32.0	1.7	4.3
COc1ccc(/C=N/Nc2cc(C)nc(N)n2)cc1	60.4*	-0.4	1.7	-16.1	-0.4	4.1
CC(C)C(c1nnnn1C1CCCC1)N(C)C1CCCCC1 (stereo not drawn)	0.6	-2.0	2.8	-2.5	4.2	4.9
CCC(=O)N/N=C/c1ccc(OS(=O)(=O)c2ccccc2)cc1	57.5*	-1.8	2.1	11.6	0.1	3.0
O=C(NC(=S)N1CCCc2ccccc21)c1ccccc1	-2.0	-0.3	1.7	-27.9	-2.4	5.0
O=C(c1ccccc1F)N(Cc1cccnc1)Cc1cc2cc3c(cc2[nH]c1=O)OCCO3	-6.8	-4.4	2.6	16.5	1.4	5.1
O=C(C1CCN(S(=O)(=O)c2cccc3cccnc23)CC1)N1CCN(c2ccc(Cl)cc2)CC1	51.9*	-1.7	7.2	14.9	2.2	10.2
Cc1cc([N+](=O)[O-])nn1Cc1ccc(C(=O)N/N=C/c2ccc(O)cc2O)cc1	95.3*	1.0	3.7	42.1	-0.1	3.2
CC(=O)N/N=C/c1ccc(OCCOc2ccc(Br)cc2)cc1	16.9	-2.4	4.8	11.2	2.0	5.0
CCOC(=O)C1=C(C)NC2=C(C(=O)OC2)C1c1ccccc1 (stereo not drawn)	11.8	81.3*	27.5	15.9	-1.4	3.5
COCCn1c(-c2ccccc2)csc1=Nc1cccnc1	4.6	-0.7	1.2	-1.4	-3.0	15.3
O=C(Nc1ccc2c(c1)nc1n2CCN(C2CCCCC2)C1)NC1CCCCC1	-1.6	-0.9	2.5	-7.9	6.8	29.6*
COc1ccc(NC(=O)Nc2cc(C)ccc2OC(F)F)c(OC)c1	67.3*	x	1.5	-2.6	-0.4	4.5
CCC(CC)c1nnc(NC(=O)C2=NNC(=O)CC2)s1	-7.3	0.8	2.5	-8.6	-2.5	-1.4
